Assay results from ChEMBL document CHEMBL1926577, “Novel 1,3,4-heterodiazole analogues: synthesis and in-vitro antitumor activity” (2012).

What was measured:
Format in all cases: functional
SF-295 = test: Growth inhibition of human SF295 cells at 10 uM after 48 hrs by coulter counter method; details: SF-295, 48 h, read-out: GI
Summary of the method: (§1)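 NCI 60-cell-line panel, single dose. Compound dissolved first in DMSO, then diluted in phosphate-buffered saline so that every final dilution held under 1% DMSO. Duplicate wells received cells at 6 × 10⁴ cells/ml. Controls held PBS/DMSO at the same dilution. Plates were incubated 48 h at 37 °C under 5% CO₂. Cells were then diluted 10-fold in saline and counted on a Coulter counter, with counts corrected for the dilution. Results are given as percent growth inhibition.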

K562 = test: Growth inhibition of human K562 cells at 10 uM after 48 hrs by coulter counter method; details: K562, 48 h, read-out: GI; summary of the method: as §1
T47D = test: Growth inhibition of human T47D cells at 10 uM after 48 hrs by coulter counter method; details: read-out: GI; summary of the method: as §1
IGROV-1 = test: Growth inhibition of human IGROV1 cells at 10 uM after 48 hrs by coulter counter method; details: IGROV-1, 48 h, read-out: GI; summary of the method: as §1
MDA-MB-468 = test: Growth inhibition of human MDA-MB-468 cells at 10 uM after 48 hrs by coulter counter method; details: MDA-MB-468, 48 h, read-out: GI; summary of the method: as §1
M14 = test: Growth inhibition of human M14 cells at 10 uM after 48 hrs by coulter counter method; details: M14, 48 h, read-out: GI; summary of the method: as §1
EKVX = test: Growth inhibition of human EKVX cells at 10 uM after 48 hrs by coulter counter method; details: read-out: GI; summary of the method: as §1
NCI-H226 = test: Growth inhibition of human NCI-H226 cells at 10 uM after 48 hrs by coulter counter method; details: NCI-H226, 48 h, read-out: GI; summary of the method: as §1
ACHN = test: Growth inhibition of human ACHN cells at 10 uM after 48 hrs by coulter counter method; details: read-out: GI; summary of the method: as §1
RPMI-8226 = test: Growth inhibition of human RPMI8226 cells at 10 uM after 48 hrs by coulter counter method; details: RPMI-8226, 48 h, read-out: GI; summary of the method: as §1
SK-MEL-28 = test: Growth inhibition of human SK-MEL-28 cells at 10 uM after 48 hrs by coulter counter method; details: SK-MEL-28, 48 h, read-out: GI; summary of the method: as §1
NCI-H23 = test: Growth inhibition of human NCI-H23 cells at 10 uM after 48 hrs by coulter counter method; details: NCI-H23, 48 h, read-out: GI; summary of the method: as §1
CCRF-CEM = test: Growth inhibition of human CCRF-CEM cells at 10 uM after 48 hrs by coulter counter method; details: read-out: GI; summary of the method: as §1
TK-10 = test: Growth inhibition of human TK10 cells at 10 uM after 48 hrs by coulter counter method; details: TK-10, 48 h, read-out: GI; summary of the method: as §1
SN12C = test: Growth inhibition of human SN12C cells at 10 uM after 48 hrs by coulter counter method; details: read-out: GI; summary of the method: as §1
SK-MEL-2 = test: Growth inhibition of human SK-MEL-2 cells at 10 uM after 48 hrs by coulter counter method; details: SK-MEL-2, 48 h, read-out: GI; summary of the method: as §1
BT-549 = test: Growth inhibition of human BT549 cells at 10 uM after 48 hrs by coulter counter method; details: BT-549, 48 h, read-out: GI; summary of the method: as §1
MOLT-4 = test: Growth inhibition of human MOLT4 cells at 10 uM after 48 hrs by coulter counter method; details: MOLT-4, 48 h, read-out: GI; summary of the method: as §1
MDA-MB-435 = test: Growth inhibition of human MDA-MB-435 cells at 10 uM after 48 hrs by coulter counter method; details: MDA-MB-435, 48 h, read-out: GI; summary of the method: as §1
NCI/ADR-RES = test: Growth inhibition of human NCI/ADR-RES cells at 10 uM after 48 hrs by coulter counter method; details: read-out: GI; summary of the method: as §1
A498 = test: Growth inhibition of human A498 cells at 10 uM after 48 hrs by coulter counter method; details: A498, 48 h, read-out: GI; summary of the method: as §1
KM12 = test: Growth inhibition of human KM12 cells at 10 uM after 48 hrs by coulter counter method; details: KM12, 48 h, read-out: GI; summary of the method: as §1
SNB-75 = test: Growth inhibition of human SNB75 cells at 10 uM after 48 hrs by coulter counter method; details: SNB-75, 48 h, read-out: GI; summary of the method: as §1
PC-3 = test: Growth inhibition of human PC3 cells at 10 uM after 48 hrs by coulter counter method; details: PC-3, 48 h, read-out: GI; summary of the method: as §1
NCI-H322M = test: Growth inhibition of human NCI-H322M cells at 10 uM after 48 hrs by coulter counter method; details: read-out: GI; summary of the method: as §1
U-251 = test: Growth inhibition of human U251 cells at 10 uM after 48 hrs by coulter counter method; details: U-251, 48 h, read-out: GI; summary of the method: as §1
UO-31 = test: Growth inhibition of human UO31 cells at 10 uM after 48 hrs by coulter counter method; details: UO-31, 48 h, read-out: GI; summary of the method: as §1
OVCAR-8 = test: Growth inhibition of human OVCAR8 cells at 10 uM after 48 hrs by coulter counter method; details: OVCAR-8, 48 h, read-out: GI; summary of the method: as §1
MCF7 = test: Growth inhibition of human MCF7 cells at 10 uM after 48 hrs by coulter counter method; details: MCF7, 48 h, read-out: GI; summary of the method: as §1
UACC-62 = test: Growth inhibition of human UACC62 cells at 10 uM after 48 hrs by coulter counter method; details: UACC-62, 48 h, read-out: GI; summary of the method: as §1
SR = test: Growth inhibition of human SR cells at 10 uM after 48 hrs by coulter counter method; details: read-out: GI; summary of the method: as §1
NCI-H522 = test: Growth inhibition of human NCI-H522 cells at 10 uM after 48 hrs by coulter counter method; details: NCI-H522, 48 h, read-out: GI; summary of the method: as §1
CAKI-1 = test: Growth inhibition of human Caki1 cells at 10 uM after 48 hrs by coulter counter method; details: CAKI-1, 48 h, read-out: GI; summary of the method: as §1
HCT-116 = test: Growth inhibition of human HCT116 cells at 10 uM after 48 hrs by coulter counter method; details: HCT-116, 48 h, read-out: GI; summary of the method: as §1
LOX IMVI = test: Growth inhibition of human LOXIMVI cells at 10 uM after 48 hrs by coulter counter method; details: read-out: GI; summary of the method: as §1
UACC-257 = test: Growth inhibition of human UACC257 cells at 10 uM after 48 hrs by coulter counter method; details: UACC-257, 48 h, read-out: GI; summary of the method: as §1
SF-268 = test: Growth inhibition of human SF268 cells at 10 uM after 48 hrs by coulter counter method; details: SF-268, 48 h, read-out: GI; summary of the method: as §1
HL-60(TB) = test: Growth inhibition of human HL-60(TB) cells at 10 uM after 48 hrs by coulter counter method; details: HL-60, 48 h, read-out: GI
Summary of the method: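 Single-dose screen on the NCI 60-line panel (leukemia subpanel). Compound is dissolved in DMSO and diluted in PBS, with final DMSO below 1%. Duplicate wells hold 6 × 10⁴ cells/ml at 37 °C, 5% CO₂, for 48 h. Cells are counted by Coulter counter after 10-fold saline dilution. Read-out is percent growth versus PBS/DMSO controls, expressed as % growth inhibition.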

HCT-15 = test: Growth inhibition of human HCT15 cells at 10 uM after 48 hrs by coulter counter method; details: HCT-15, 48 h, read-out: GI; summary of the method: as §1
A549 = test: Growth inhibition of human A549 cells at 10 uM after 48 hrs by coulter counter method; details: A549, 48 h, read-out: GI; summary of the method: as §1
SNB-19 = test: Growth inhibition of human SNB19 cells at 10 uM after 48 hrs by coulter counter method; details: SNB-19, 48 h, read-out: GI; summary of the method: as §1
SK-MEL-5 = test: Growth inhibition of human SK-MEL-5 cells at 10 uM after 48 hrs by coulter counter method; details: SK-MEL-5, 48 h, read-out: GI; summary of the method: as §1
HT-29 = test: Growth inhibition of human HT-29 cells at 10 uM after 48 hrs by coulter counter method; details: HT-29, 48 h, read-out: GI; summary of the method: as §1
Malme-3M = test: Growth inhibition of human MALME-3M cells at 10 uM after 48 hrs by coulter counter method; details: read-out: GI; summary of the method: as §1
786-0 = test: Growth inhibition of human 786-0 cells at 10 uM after 48 hrs by coulter counter method; details: 786-0, 48 h, read-out: GI; summary of the method: as §1

NC1=CC(N)=NC2OC(c3ccc(Cl)cc3)=NN12 (stereo not given)
inhibition of growth at 10 µM (SF-295): < 10%
inhibition of growth at 10 µM (K562): < 10%
inhibition of growth at 10 µM (T47D): < 10%
inhibition of growth at 10 µM (IGROV-1): < 10%
inhibition of growth at 10 µM (MDA-MB-468): < 10%
inhibition of growth at 10 µM (M14): < 10%
inhibition of growth at 10 µM (EKVX): < 10%
inhibition of growth at 10 µM (NCI-H226): < 10%
inhibition of growth at 10 µM (ACHN): < 10%
inhibition of growth at 10 µM (RPMI-8226): < 10%
inhibition of growth at 10 µM (SK-MEL-28): < 10%
inhibition of growth at 10 µM (NCI-H23): < 10%
inhibition of growth at 10 µM (CCRF-CEM): < 10%
inhibition of growth at 10 µM (TK-10): < 10%
inhibition of growth at 10 µM (SN12C): < 10%
inhibition of growth at 10 µM (SK-MEL-2): 10.3%
inhibition of growth at 10 µM (BT-549): < 10%
inhibition of growth at 10 µM (MOLT-4): < 10%
inhibition of growth at 10 µM (MDA-MB-435): < 10%
inhibition of growth at 10 µM (NCI/ADR-RES): < 10%
inhibition of growth at 10 µM (A498): < 10%
inhibition of growth at 10 µM (KM12): < 10%
inhibition of growth at 10 µM (SNB-75): < 10%
inhibition of growth at 10 µM (PC-3): 16.3%
inhibition of growth at 10 µM (NCI-H322M): < 10%
inhibition of growth at 10 µM (U-251): < 10%
inhibition of growth at 10 µM (UO-31): 23.8%
inhibition of growth at 10 µM (OVCAR-8): < 10%
inhibition of growth at 10 µM (MCF7): < 10%
inhibition of growth at 10 µM (UACC-62): < 10%
inhibition of growth at 10 µM (SR): < 10%
inhibition of growth at 10 µM (NCI-H522): 14%
inhibition of growth at 10 µM (CAKI-1): 20.5%
inhibition of growth at 10 µM (HCT-116): < 10%
inhibition of growth at 10 µM (LOX IMVI): < 10%
inhibition of growth at 10 µM (UACC-257): < 10%
inhibition of growth at 10 µM (SF-268): < 10%
inhibition of growth at 10 µM (HL-60(TB)): < 10%
inhibition of growth at 10 µM (HCT-15): < 10%
inhibition of growth at 10 µM (A549): < 10%
inhibition of growth at 10 µM (SNB-19): < 10%
inhibition of growth at 10 µM (SK-MEL-5): < 10%
inhibition of growth at 10 µM (HT-29): < 10%
inhibition of growth at 10 µM (Malme-3M): < 10%
inhibition of growth at 10 µM (786-0): < 10%
